Measurements from different studies.
Target: Aurora kinase B (AURKB, Homo sapiens, UniProt Q96GD4)

C=CC(=O)N1CCC([C@@H]2CCNc3c(C(N)=O)c(-c4ccc(Oc5ccccc5)cc4)nn32)CC1 — inhibition (enzyme activity; inhibitor; 1 µM): 14%
Cc1cc(O)c(-c2ccc([C@@H](C)CN(C)C)cc2)c2c1[nH]c(=O)c1sccc12 — inhibition (enzyme activity; inhibitor; 0.1 µM): 21.5%
CO[C@@H]1[C@H](N(C)C(=O)c2ccccc2)C[C@H]2O[C@]1(C)n1c3ccccc3c3c4c(c5c6ccccc6n2c5c31)C(=O)NC4 — inhibition (enzyme activity; inhibitor; 1 µM): 94%
C#Cc1cc(-c2cc(Nc3nc(N[C@@H](C)c4ccc(F)cn4)ncc3Cl)n[nH]2)ccc1C=O — inhibition (enzyme activity; inhibitor; 0.2 µM): 16.6%
N#Cc1ccc(NC(=O)Nc2ccccc2)cc1 — remaining binding (cell-free assay; competition with immobilised ligand; 25 µM): 82%
C#Cc1cnc(Nc2ccnc(CO)c2)nc1Nc1ccccc1S(C)(=O)=NC#N (stereo not drawn) — remaining signal (cell-free assay; 1 µM): < 10%
C1=C/COCc2cc(ccc2OCCN2CCCC2)Nc2nccc(n2)-c2cccc(c2)COC/1 — remaining binding (binding; 0.1 µM): 100%
CCCCC(=O)Nc1ccc(-c2ccc3ncn(CCC)c(=O)c3c2)cn1 — remaining binding (binding; competition with immobilised ligand; 0.5 µM): 76%
CN1CCN(C(=O)c2ccc(NC(=O)Nc3ccc(N(C)c4ccnc(Nc5ccc(CS(C)(=O)=O)cc5)n4)cc3)cc2)CC1 — remaining binding (binding; competition with immobilised ligand; 1 µM): 0.4%
CC(=O)ON=C1C=CC(=C(C#N)c2ccccc2)C=C1 — activity vs control (enzyme activity; inhibitor; ADP detection; 2 µM): 96%
COc1ccc2oc(-c3ccc4nc(N)oc4c3)c/c(=N\c3ccccc3NC(=O)CCN)c2c1 — remaining signal (cell-free assay; 1 µM): 99%
C[C@H]1CC[C@H](n2c3cnccc3c3cnc(Nc4ccc5c(n4)CCN(C(=O)CO)C5)nc32)CC1 — remaining binding (cell-free assay; competition with immobilised ligand; 1 µM): 34%
